Data from ChEMBL document CHEMBL3877249, “Novel 2-aryl-4-(4'-hydroxyphenyl)-5H-indeno[1,2-b]pyridines as potent DNA non-intercalative topoisomerase catalytic inhibitors” (Eur J Med Chem, 2017).
Counter-ions that a name gives are not always drawn.

Columns and labels:
[1] = biological target: T1, DNA topoisomerase 1 (Homo sapiens) (UniProt P11387); experiment: Inhibition of human DNA topoisomerase-1 at 100 uM using supercoiled pBR322 DNA as substrate after 30 mins by ethidium bromide staining based agarose gel electrophoresis relative to control
T1 sequence (whole entry): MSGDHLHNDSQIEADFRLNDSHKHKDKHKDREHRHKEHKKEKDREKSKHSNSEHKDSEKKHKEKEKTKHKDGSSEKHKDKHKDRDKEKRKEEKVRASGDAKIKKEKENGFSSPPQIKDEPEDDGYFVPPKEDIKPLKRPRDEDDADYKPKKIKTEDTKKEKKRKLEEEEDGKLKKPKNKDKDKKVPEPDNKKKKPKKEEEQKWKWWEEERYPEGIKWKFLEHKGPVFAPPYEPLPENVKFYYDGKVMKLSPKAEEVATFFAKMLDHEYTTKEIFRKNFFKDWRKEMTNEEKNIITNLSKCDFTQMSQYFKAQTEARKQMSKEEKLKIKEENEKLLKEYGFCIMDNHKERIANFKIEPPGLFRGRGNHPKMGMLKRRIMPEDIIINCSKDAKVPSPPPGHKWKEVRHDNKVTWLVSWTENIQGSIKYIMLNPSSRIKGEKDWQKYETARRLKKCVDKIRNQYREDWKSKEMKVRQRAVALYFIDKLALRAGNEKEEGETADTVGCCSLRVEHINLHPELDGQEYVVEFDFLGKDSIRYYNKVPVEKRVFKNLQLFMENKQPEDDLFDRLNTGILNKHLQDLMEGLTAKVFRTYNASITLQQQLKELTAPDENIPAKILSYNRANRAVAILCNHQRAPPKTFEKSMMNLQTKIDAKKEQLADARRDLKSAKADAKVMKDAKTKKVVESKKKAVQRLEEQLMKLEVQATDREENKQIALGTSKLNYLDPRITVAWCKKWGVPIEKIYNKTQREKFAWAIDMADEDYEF
Procedure, shortened: (§1)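 Recombinant human topo I, 1 unit (the amount that fully relaxes supercoiled pBR322), with 100 ng pBR322 DNA at 37 °C for 30 min in 10 mM Tris-HCl pH 7.9, 150 mM NaCl, 0.1% BSA. Compounds were screened at 100 µM, and those above 30% inhibition were retested at 20 µM. Products ran on 1% agarose at 15 V for 7 h in TAE with ethidium bromide staining. Mean ± S.D. from three experiments in triplicate.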

[2] = biological target: DNA topoisomerase 2-alpha (Homo sapiens) (UniProt P11388); experiment: Inhibition of human DNA topoisomerase-2alpha at 100 uM using supercoiled pBR322 DNA as substrate after 30 mins by ethidium bromide staining based agarose gel electrophoresis relative to control
Procedure, shortened: (§2)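 Human topo IIα, 1 unit set by full relaxation of pBR322, with 100 ng pBR322 for 30 min in 10 mM Tris-HCl pH 7.9, 50 mM NaCl, 5 mM MgCl2, 1 mM EDTA and BSA. Stop was with EDTA. Screening was at 100 µM, with retest at 20 µM if inhibition exceeded 30%. Gel was 1% agarose at 25 V for 4 h in TAE, stained with ethidium bromide. Mean ± S.D. from three experiments in triplicate.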

[3] = Antiproliferative activity against human HCT15 cells after 72 hrs by CCK8 assay; assay type: functional, cell-based; conditions: HCT-15, 72 h
Procedure, shortened: (§3)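 Cells seeded at 2–4 × 10^4 per well, grown overnight in medium with 10% FBS at 37 °C and 5% CO2. After 4 h FBS starvation they were exposed to graded compound concentrations for 72 h. CCK-8 was added for a further 4 h and absorbance read at 450 nm. IC50 came from a four-parameter logistic fit.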

[4] = Antiproliferative activity against human T47D cells after 72 hrs by CCK8 assay; assay type: functional, cell-based; procedure, shortened: as §3
[5] = Antiproliferative activity against human DU145 cells after 72 hrs by CCK8 assay; assay type: functional, cell-based; conditions: DU-145, 72 h; procedure, shortened: as §3
[6] = Antiproliferative activity against human HeLa cells after 72 hrs by CCK8 assay; assay type: functional, cell-based; procedure, shortened: as §3
[7] = biological target: DNA topoisomerase 2-alpha (Homo sapiens) (UniProt P11388); experiment: Inhibition of human DNA topoisomerase-2alpha at 20 uM using supercoiled pBR322 DNA as substrate after 30 mins by ethidium bromide staining based agarose gel electrophoresis relative to control; procedure, shortened: as §2
[8] = biological target: T1, DNA topoisomerase 1 (Homo sapiens); experiment: Inhibition of human DNA topoisomerase-1 at 20 uM using supercoiled pBR322 DNA as substrate after 30 mins by ethidium bromide staining based agarose gel electrophoresis relative to control; procedure, shortened: as §1
[9] = Antiproliferative activity against HEK293 cells after 72 hrs by CCK8 assay; assay type: cell-based; conditions: Homo sapiens, HEK293, 72 h; procedure, shortened: as §3
[10] = Antiproliferative activity against HFL1 cells after 72 hrs by CCK8 assay; assay type: cell-based; conditions: Homo sapiens, HFL1, 72 h; procedure, shortened: as §3
[11] = organism: Homo sapiens; experiment: Inhibition of DNA topoisomerase catalytic activity in human T47D nuclear extract at 50 uM using supercoiled pBR322 DNA as substrate after 24 hrs by ethidium bromide staining based agarose gel electrophoresis relative to control
Procedure, shortened: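 T47D cells at 5 × 10^5 per 60 mm dish were grown to 80% confluence, washed with FBS-free medium and treated 24 h. Nuclear extracts were prepared in HEPES/MgCl2/KCl/DTT/NP40 buffer, then extracted with NaCl buffer. The amount of extract that fully relaxes 100 ng pBR322 at 37 °C in 20 min was set as the unit. Products were run on agarose in TAE and stained with ethidium bromide (0.5 µg/mL).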

[12] = biological target: T1, DNA topoisomerase 1 (Homo sapiens); experiment: Poison activity at human DNA topoisomerase-1 assessed as DNA intercalation by measuring DNA unwinding using pHOT1 DNA as substrate after 30 mins by ethidium bromide staining based agarose gel electrophoresis

Sequence of DNA topoisomerase 2-alpha (Homo sapiens) (P11388 whole entry): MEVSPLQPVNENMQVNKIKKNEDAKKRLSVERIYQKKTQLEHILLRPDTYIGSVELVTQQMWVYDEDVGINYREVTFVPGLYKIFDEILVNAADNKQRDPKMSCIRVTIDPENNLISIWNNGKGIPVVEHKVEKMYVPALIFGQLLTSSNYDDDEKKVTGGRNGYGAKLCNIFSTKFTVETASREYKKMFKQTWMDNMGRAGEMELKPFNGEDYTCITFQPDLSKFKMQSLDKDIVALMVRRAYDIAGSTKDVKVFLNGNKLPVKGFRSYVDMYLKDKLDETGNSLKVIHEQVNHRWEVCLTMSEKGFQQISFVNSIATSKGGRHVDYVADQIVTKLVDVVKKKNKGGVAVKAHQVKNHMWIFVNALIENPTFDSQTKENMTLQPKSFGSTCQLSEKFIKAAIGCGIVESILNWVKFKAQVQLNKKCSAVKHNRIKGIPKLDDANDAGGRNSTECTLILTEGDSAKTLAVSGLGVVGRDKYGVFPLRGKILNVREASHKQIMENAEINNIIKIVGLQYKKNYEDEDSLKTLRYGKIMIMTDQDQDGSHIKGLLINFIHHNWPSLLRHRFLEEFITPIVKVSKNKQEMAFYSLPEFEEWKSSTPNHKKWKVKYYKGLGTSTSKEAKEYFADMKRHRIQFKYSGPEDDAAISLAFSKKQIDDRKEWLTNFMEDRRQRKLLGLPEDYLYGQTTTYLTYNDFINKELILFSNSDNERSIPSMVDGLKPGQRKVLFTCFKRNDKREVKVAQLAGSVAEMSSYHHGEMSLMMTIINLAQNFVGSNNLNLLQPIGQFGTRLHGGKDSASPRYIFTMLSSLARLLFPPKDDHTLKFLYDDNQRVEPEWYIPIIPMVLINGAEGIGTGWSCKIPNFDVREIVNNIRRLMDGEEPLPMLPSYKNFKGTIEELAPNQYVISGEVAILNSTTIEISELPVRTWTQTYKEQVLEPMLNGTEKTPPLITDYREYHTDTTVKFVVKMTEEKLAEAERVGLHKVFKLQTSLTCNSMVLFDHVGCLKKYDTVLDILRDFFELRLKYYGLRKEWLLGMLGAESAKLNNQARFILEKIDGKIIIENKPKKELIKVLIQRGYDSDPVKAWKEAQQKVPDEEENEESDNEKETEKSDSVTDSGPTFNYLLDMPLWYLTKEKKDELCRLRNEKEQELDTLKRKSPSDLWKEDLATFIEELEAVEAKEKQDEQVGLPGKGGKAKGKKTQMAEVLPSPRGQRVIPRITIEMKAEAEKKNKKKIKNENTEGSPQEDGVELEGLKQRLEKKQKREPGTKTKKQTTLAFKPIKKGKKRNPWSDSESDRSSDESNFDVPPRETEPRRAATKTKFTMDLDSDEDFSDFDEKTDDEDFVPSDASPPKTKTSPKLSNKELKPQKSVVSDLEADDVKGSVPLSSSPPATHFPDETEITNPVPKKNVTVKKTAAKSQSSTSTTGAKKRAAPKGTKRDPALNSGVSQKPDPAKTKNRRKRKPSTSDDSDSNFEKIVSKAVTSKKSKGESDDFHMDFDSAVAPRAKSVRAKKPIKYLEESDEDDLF

| Structure (SMILES) | inhibition [1] [%] | inhibition [2] [%] | IC50 [3] [µM] | IC50 [4] [µM] | IC50 [5] [µM] | IC50 [6] [µM] | inhibition [7] [%] | inhibition [8] [%] | IC50 [9] [µM] | IC50 [10] [µM] | inhibition [11] [%] | Activity [12] |
| --- | --- | --- | --- | --- | --- | --- | --- | --- | --- | --- | --- | --- |
| Oc1ccc(-c2cc(-c3ccccn3)nc3c2Cc2ccccc2-3)cc1 | 0 | 14.8 | > 50 | > 50 | > 50 | > 50 | – | – | – | – | – | – |
| Oc1ccc(-c2cc(-c3ccoc3)nc3c2Cc2ccccc2-3)cc1 | 1.4 | 61.4 | 1.83 | 2.6 | 6.01 | 5.21 | 28 | – | – | – | – | – |
| Oc1ccc(-c2cc(-c3cccnc3)nc3c2Cc2ccccc2-3)cc1 | 0 | 4 | > 50 | > 50 | > 50 | > 50 | – | – | – | – | – | – |
| Oc1cccc(-c2cc(-c3ccncc3)nc3c2Cc2ccccc2-3)c1 | 1.3 | 49.5 | 1.94 | 1.05 | 4.36 | 2.41 | – | – | – | – | – | – |
| Oc1cccc(-c2cc(-c3ccccn3)nc3c2Cc2ccccc2-3)c1 | 2.4 | 3.5 | > 50 | > 50 | > 50 | > 50 | – | – | – | – | – | – |
| Oc1ccc(-c2cc(-c3ccsc3)nc3c2Cc2ccccc2-3)cc1 | 45.5 | 74.8 | 2.45 | 4.52 | 3.35 | 4.9 | 65.9 | 2.5 | – | – | – | – |
| Oc1ccccc1-c1cc(-c2ccncc2)nc2c1Cc1ccccc1-2 | 0 | 75.2 | 2.18 | 2.44 | 4.7 | 5.78 | 0.9 | – | – | – | – | – |
| Oc1ccccc1-c1cc(-c2ccoc2)nc2c1Cc1ccccc1-2 | 0.4 | 1.8 | > 50 | > 50 | > 50 | > 50 | – | – | – | – | – | – |
| Oc1cccc(-c2cc(-c3ccoc3)nc3c2Cc2ccccc2-3)c1 | 4.5 | 82.2 | 1.24 | 2.91 | 1.51 | 4.48 | 29.6 | – | – | – | – | – |
| COc1cc([C@@H]2c3cc4c(cc3[C@@H](O[C@@H]3O[C@@H]5CO[C@@H](C)O[C@H]5[C@H](O)[C@H]3O)[C@H]3COC(=O)[C@H]23)OCO4)cc(OC)c1O [ETOPOSIDE] | – | – | 1.1 to 2.82 | – | 0.02 to 13.1 | 0.18 to 1.4 | – | – | 1.74 | 87.6 | 61.1 | – |
| c1ccc(-c2cc(-c3ccccn3)nc3c2Cc2ccccc2-3)cc1 | 12.3 | 0 | – | – | – | – | – | – | – | – | – | – |
| Oc1cccc(-c2cc(-c3cccnc3)nc3c2Cc2ccccc2-3)c1 | 1.5 | 18.5 | 1.87 | 1.17 | 2.8 | 5.19 | – | – | – | – | – | – |
| Oc1ccccc1-c1cc(-c2cccnc2)nc2c1Cc1ccccc1-2 | 0 | 65.5 | 3.52 | 5.15 | 7.46 | 7.8 | 10.5 | – | – | – | – | – |
| Oc1ccc(-c2cc(-c3ccncc3)nc3c2Cc2ccccc2-3)cc1 | 0 | 1.14 | > 50 | > 50 | > 50 | > 50 | – | – | – | – | – | – |
| Oc1cccc(-c2cc(-c3ccsc3)nc3c2Cc2ccccc2-3)c1 | 33.1 | 75.5 | 2.49 | 1.52 | 3.12 | 1.74 | 22 | 0 | – | – | – | – |
| Oc1ccccc1-c1cc(-c2ccco2)nc2c1Cc1ccccc1-2 | 62.4 | 58.7 | > 50 | > 50 | > 50 | > 50 | 20 | 27.1 | – | – | – | – |
| COc1cccc2c1C(=O)c1c(O)c3c(c(O)c1C2=O)C[C@@](O)(C(=O)CO)C[C@@H]3O[C@H]1C[C@H](N)[C@H](O)[C@H](C)O1 [DOXORUBICIN HYDROCHLORIDE] | – | – | 1.08 to 1.23 | 1.34 | 0.52 to 1 | 0.88 to 1.2 | – | – | 4.96 | 2.31 | – | – |
| c1ccc(-c2cc(-c3ccco3)nc3c2Cc2ccccc2-3)cc1 | 18.7 | 41.3 | > 50 | – | 7.74 | 16.6 | 5.7 | – | – | – | – | – |
| c1ccc(-c2cc(-c3cccs3)nc3c2Cc2ccccc2-3)cc1 | 56 | 5.8 | > 50 | – | > 50 | > 50 | – | 0 | – | – | – | – |
| COc1cc(NS(C)(=O)=O)ccc1Nc1c2ccccc2nc2ccccc12 | – | – | – | – | – | – | – | – | – | – | – | Dose-dependent effect |
| CC[C@@]1(O)C(=O)OCc2c1cc1n(c2=O)Cc2cc3ccccc3nc2-1 [CAMPTOTHECIN] | – | – | 0.31 to 18.9 | 13.7 | 0.11 to 2.09 | 0.4 to 7.32 | – | – | 0.83 | 1.06 | – | – |
| c1ccc(-c2cc(-c3ccncc3)nc3c2Cc2ccccc2-3)cc1 | 0 | 2.3 | 16.4 | > 50 | > 50 | > 50 | – | – | – | – | – | – |
| c1ccc(-c2cc(-c3ccoc3)nc3c2Cc2ccccc2-3)cc1 | 6.4 | 3.9 | 7.05 | 17.4 | 1.09 | 10.8 | – | – | – | – | – | – |
| Oc1ccccc1-c1cc(-c2ccccn2)nc2c1Cc1ccccc1-2 | 0.5 | 15.2 | > 50 | 29.6 | > 50 | > 50 | – | – | – | – | – | – |
| Oc1cccc(-c2cc(-c3ccco3)nc3c2Cc2ccccc2-3)c1 | 28.9 | 77.5 | 1.58 | 1.07 | 3.75 | 6.27 | 36.9 | – | – | – | – | – |
| c1ccc(-c2cc(-c3ccsc3)nc3c2Cc2ccccc2-3)cc1 | 72.5 | 0.5 | > 50 | – | > 50 | > 50 | – | 0 | – | – | – | – |
| Oc1ccccc1-c1cc(-c2ccsc2)nc2c1Cc1ccccc1-2 | 12.8 | 50.2 | > 50 | > 50 | > 50 | > 50 | 4.9 | – | – | – | – | – |
